{"data": "Results gathered from unrelated publications", "observed": "cell growth or viability", "note": "Lines come from different studies, so protocols differ."}
{"Structure (SMILES)": "Nc1nc2sc(CCCCCCc3ccc(C(=O)N[C@@H](CCC(=O)O)C(=O)O)cc3)cc2c(=O)[nH]1", "cell line": "R2/PCFT4", "conditions": "96 h, pH 7.2", "IC50": "> 1000 nM"}
{"Structure (SMILES)": "COc1cc(Nc2nccc(-c3cnn4nc(OC)ccc34)n2)cc(C(F)(F)F)c1", "cell line": "NCI-H1048", "test": "ATP luminescence", "IC50": "380 nM"}
{"Structure (SMILES)": "OCc1ccc2c(c1C#Cc1ccc(O)cc1)C(c1ccc(O)cc1)(c1ccc(O)cc1)c1cc(O)ccc1-2", "cell line": "HUVEC", "test": "MTT", "conditions": "48 h", "IC50": "> 50000 nM"}
{"Structure (SMILES)": "COc1cccc2c1C(=O)c1c(O)c3c(c(O)c1C2=O)C[C@@](O)(C(=O)CO)C[C@@H]3O[C@H]1C[C@H](N)[C@H](O)[C@H](C)O1", "cell line": "HUVEC", "test": "MTT", "conditions": "48 h", "IC50": "2 µg/mL"}
{"Structure (SMILES)": "CCCON(Cc1ccc(C(=O)NO)cc1)C(=O)Nc1ccccc1", "cell line": "HAL-01", "test": "ATP luminescence", "conditions": "72 h", "IC50": "6650 nM"}
{"Structure (SMILES)": "Nc1nc2sc(CCc3ccc(C(=O)N[C@@H](CCC(=O)O)C(=O)O)cc3)cc2c(=O)[nH]1", "cell line": "R2/PCFT4", "conditions": "96 h, pH 7.2", "IC50": "> 1000 nM"}
{"Structure (SMILES)": "COc1cc2ncnc(Nc3ccc(F)c(Cl)c3)c2cc1NC(=O)N/N=C/CN1CCCC1", "cell line": "PC-3", "test": "MTT", "conditions": "72 h", "IC50": "2550 nM"}
{"Structure (SMILES)": "COc1cc(/C=C/C(=O)CC(=O)/C=C/c2ccc(O)c(OC)c2)ccc1O", "cell line": "HUVEC", "test": "MTT", "conditions": "48 h", "IC50": "10.3 µg/mL"}
{"Structure (SMILES)": "CO[C@H]1/C=C\\C=C(/C)C(=O)NC2=CC(=O)C(NCCN(C)C)=C(C[C@@H](C)C[C@H](OC)[C@H](O)[C@@H](C)/C=C(\\C)[C@@H]1OC(N)=O)C2=O", "cell line": "HUVEC", "test": "MTT", "IC50": "880 nM"}
{"Structure (SMILES)": "COc1cc2ncnc(Nc3ccc(F)c(Cl)c3)c2cc1NC(=O)N/N=C/c1cccn1CCN1CCN(C)CC1", "cell line": "PC-3", "test": "MTT", "conditions": "72 h", "IC50": "2080 nM"}
{"Structure (SMILES)": "CC(C)C[C@H](NC(=O)[C@H](Cc1ccccc1)NC(=O)c1cnccn1)B(O)O", "cell line": "NCI-H2286", "test": "ATP luminescence", "IC50": "6.6 nM"}
{"Structure (SMILES)": "CN1c2ccccc2C(=O)N2[C@H](C(=O)Nc3ccc(/C=C/C(=O)NO)cc3)Cc3c([nH]c4ccccc34)[C@@H]12", "cell line": "HUVEC", "IC50": "7400 nM"}
{"Structure (SMILES)": "CCOc1cc(-c2nc3ccc(C)cc3[nH]2)ccc1O", "cell line": "C26", "test": "MTT", "conditions": "48 h", "IC50": "32800 nM"}
{"Structure (SMILES)": "Nc1nc2sc(CCCCCCCCc3ccc(C(=O)N[C@@H](CCC(=O)O)C(=O)O)cc3)cc2c(=O)[nH]1", "cell line": "R2/PCFT4", "conditions": "96 h, pH 7.2", "IC50": "> 1000 nM"}
{"Structure (SMILES)": "Cn1cc(-c2ccc3c(c2)ncn3-c2ccc(CC(=O)Nc3cc(C(C)(C)C)on3)cc2)cn1", "cell line": "NIH3T3", "IC50": "34.4 nM"}
{"Structure (SMILES)": "Nc1ccn([C@@H]2O[C@H](CO)[C@@H](O)C2(F)F)c(=O)n1", "cell line": "HFF-1", "test": "MTT", "IC50": "14400 nM"}
